Assay outcomes as filed in PubChem BioAssay.
TRAIL sens C8 – viability loss with TRAIL in NB7+C8 cells, primary screen, TRAIL sensitizer project, cell-based, ATPlite luminescence | AID 624354, 2012 | 360,000 tested, 1% active | inhibition (viability loss, TRAIL sensitization), % at 10 µM;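 active means compounds causing at least 50% loss of cell viability in the single-dose screen, relative to plate controls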
PPC-1+TRAIL kill – compounds killing PPC-1 cancer cells with TRAIL present, primary screen, TRAIL potentiator project, ATPLite luminescence, uHTS; PPC-1 cells + TRAIL, ATPLite viability luminescence; 220,000 tested, 0.41% active; cell killing (% activity), % at 4 µM or 5 µM;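 active means cell killing above 50% in the first pass at 4 µM, then a duplicate retest at 5 µM averaging 50% or more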
FLuc act counter – FLuc activators, initial screening, artefact control for FLuc-dependent activation tests, biochemical, ATPlite luminescence. activation factor at 10 µM. ATPlite luciferase biochemical, 10 min; 0 = ATP-free wells, 1 = DMSO control. 200,000 tested, under 10 active. Luciferin 4-monooxygenase (Photinus pyralis), P08659;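 active means luciferase activation factor, scaled between plate controls, of at least 2 with compound at 10 µM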
Target sequence (P08659 whole entry, looked up): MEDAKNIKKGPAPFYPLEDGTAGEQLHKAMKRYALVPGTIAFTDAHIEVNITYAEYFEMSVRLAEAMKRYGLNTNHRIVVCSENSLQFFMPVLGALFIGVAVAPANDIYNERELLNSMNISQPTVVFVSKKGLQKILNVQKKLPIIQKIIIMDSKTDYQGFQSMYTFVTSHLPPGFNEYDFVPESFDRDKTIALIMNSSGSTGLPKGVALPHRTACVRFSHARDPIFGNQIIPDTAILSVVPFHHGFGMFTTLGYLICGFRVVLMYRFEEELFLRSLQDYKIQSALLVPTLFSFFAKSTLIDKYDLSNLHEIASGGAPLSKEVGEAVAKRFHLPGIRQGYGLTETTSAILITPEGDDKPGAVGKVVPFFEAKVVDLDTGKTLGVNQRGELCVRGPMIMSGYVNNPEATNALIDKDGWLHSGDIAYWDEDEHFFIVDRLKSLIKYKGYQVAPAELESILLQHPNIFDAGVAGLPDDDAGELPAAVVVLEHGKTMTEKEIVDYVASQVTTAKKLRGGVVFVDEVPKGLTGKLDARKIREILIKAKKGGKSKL
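System: luciferase plus luciferin reagent, cell-free; medium: PBS as buffer for the ATP substrate; dosing: test compounds dosed from 2 mM stocks in 100% DMSO; timing: 10 min post-reagent at room temperature; measured by: luminescence measurement of luciferase light output; evaluation: luciferase activation, seen as luminescence increase over controls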
FLuc inhib CS – firefly luciferase enzyme inhibitors, primary screen, artefact control for luciferase-based inhibitor screens, biochemical, luminescence, ATPLite | Luciferin 4-monooxygenase (Photinus pyralis), P08659 | 10 min | inhibition, % at 10 µM | 200,000 tested, 1.5% active;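 active means inhibition above about 50% when tested at 10 µM, limit read from the data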
PPC-1 tox – cytotoxicity in PPC-1 cells, confirmation, cytotoxicity control for TRAIL apoptosis potentiator project, cell-based, ATP content luminescence. 1,200 tested, 50% active. PPC-1 viability, ATPlite luminescence, overnight. shares compounds with PPC-1+TRAIL kill. cytotoxicity, % at 5 µM;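 active means reconfirmed compounds whose average cytotoxicity reaches 50% or more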
Large screens that a line does not name were inactive (follow-up assays come after a bar, where shown). Hits are enriched below; roughly 1.6% of the tested compounds scored in any of these assays.

Cc1cccc(OCCn2c(NC(=O)c3ccco3)nc3ccccc32)c1	none | PPC-1 tox inactive
CCSc1nnc(NC(=O)CN2C(=O)NC3(CCCC3)C2=O)s1	none (no result: PPC-1+TRAIL kill, FLuc act counter, FLuc inhib CS)
CCN(CC)C(=O)CN(c1ccc(F)c(Cl)c1)S(C)(=O)=O	none | PPC-1 tox inactive
COc1ccc(NC(=O)CN(C)C(=O)c2cccc(S(=O)(=O)N3CCN(c4ccc(F)cc4)CC3)c2)cc1	none (no result: PPC-1+TRAIL kill, FLuc act counter, FLuc inhib CS)
COc1ccc(/C(C)=N/Nc2nc3ccccc3nc2C)cc1	none (no result: FLuc act counter, FLuc inhib CS)
Cc1cc(=O)c(C(=O)O)c(C)n1-c1ccccc1	none (no result: PPC-1+TRAIL kill, FLuc act counter, FLuc inhib CS)
COc1ccccc1-c1cc(NC=O)c2ncc(-c3ccc(S(C)(=O)=O)cc3)n2c1	none (no result: PPC-1+TRAIL kill, FLuc act counter, FLuc inhib CS)
Cn1cc(S(=O)(=O)N2CCNCC2)cc1C(N)=O	none (no result: PPC-1+TRAIL kill, FLuc act counter, FLuc inhib CS)
O=C(CCl)N=c1sccn1Cc1ccccc1Cl	TRAIL sens C8 95, PPC-1+TRAIL kill 98 (no result: FLuc act counter, FLuc inhib CS) | PPC-1 tox 95
CN(C)CCCN(C(=O)c1ccc(S(=O)(=O)N2CCc3ccccc3C2)cc1)c1nc2c(F)cccc2s1	none (no result: PPC-1+TRAIL kill, FLuc act counter, FLuc inhib CS)
Nc1nc(N)c2cc([N+](=O)[O-])ccc2n1	none (no result: PPC-1+TRAIL kill, FLuc act counter, FLuc inhib CS)
Cc1nnc(NC2=NCCC2)s1	none | PPC-1 tox inactive
O=C1CC(c2ccc3c(c2)OCO3)c2cc3c(cc2N1)OCCO3 (configuration not stated)	none | PPC-1 tox inactive
Cc1ccc2sc(-c3ccc(NC(=O)/C=C\C(=O)O)cc3)nc2c1	FLuc inhib CS 84 | PPC-1 tox inactive
O=c1oc(/C=C/c2ccccc2)nc2sc3c(c12)CCC3	none | PPC-1 tox inactive
C(=C\c1nc2ccccc2[nH]1)/c1ccccc1	TRAIL sens C8 85.6, PPC-1+TRAIL kill 87.5, FLuc inhib CS 94.1 | PPC-1 tox 87.9
O=C1C2CC3N1CCC31c3ccccc3-n3c1c2ccc3=O (configuration not stated)	none (no result: PPC-1+TRAIL kill, FLuc act counter, FLuc inhib CS)
O=C1c2ccccc2C(Nc2ccc3c(c2)OCO3)N1Cc1ccc2c(c1)OCO2 (configuration not stated)	none
COC(=O)[C@H](CCSC)NC(=O)N1CCC(C)CC1	none | PPC-1 tox inactive
CC1CCC(C(C)C)C(OC(=O)Cn2c(-c3ccc(F)cc3)[n+](C)c3ccccc32)C1 (configuration not stated)	none
Cc1ccsc1/C=N/NC(=O)c1ccccn1	none
O=C(CSc1nnc(-c2ccc(O)cc2)o1)Nc1ccc2c(c1)OCCO2	PPC-1+TRAIL kill 65 | PPC-1 tox 66
COc1cccc(NC(=O)CSc2nc(O)c(C)c(=O)n2-c2ccc(C)cc2)c1	none (no result: PPC-1+TRAIL kill, FLuc act counter, FLuc inhib CS)
COc1ccc(C(=O)Nc2ccc3c(c2)OCCO3)cc1	TRAIL sens C8 72, PPC-1+TRAIL kill 75, FLuc inhib CS 90 | PPC-1 tox 73
Cc1ccc(-c2cn3c(=O)cc(C)[nH]c3n2)cc1	TRAIL sens C8 71, PPC-1+TRAIL kill 71, FLuc inhib CS 88 | PPC-1 tox 69
CCc1ccc(Nc2nnc(SCC(=O)N(C)C3CCS(=O)(=O)C3)s2)cc1 (configuration not stated)	TRAIL sens C8 70.5, PPC-1+TRAIL kill 70.3 (no result: FLuc act counter, FLuc inhib CS) | PPC-1 tox 67.6
COc1ccc(CC(=O)Nc2cc(S(=O)(=O)Nc3ccc(OC)cc3)ccc2OC)cc1	none (no result: PPC-1+TRAIL kill, FLuc act counter, FLuc inhib CS)
COc1ccc(C(=O)COC(=O)c2cccs2)cc1	none (no result: PPC-1+TRAIL kill, FLuc act counter, FLuc inhib CS)
COC(=O)C1=C(C)N(CC(C)C)C(=O)C1	none | PPC-1 tox inactive
O=C1NC(=S)NC1=Cc1ccc(O)cc1	none (no result: PPC-1+TRAIL kill, FLuc act counter, FLuc inhib CS)
COc1cccc(-c2noc(CCC(=O)NC3CCCCC3)n2)c1	none | PPC-1 tox inactive
COc1ccc(C(=O)Nc2cccc(OC(=O)c3ccc(C)c(C)c3)c2)cc1	none | PPC-1 tox inactive
O=C(OCc1ccc(COC(=O)c2cccnc2Cl)cc1)c1cccnc1Cl	none
Cc1ccc(S(=O)(=O)c2nnn3c2nc(NCCCN2CCCC2=O)c2ccccc23)cc1C	none (no result: PPC-1+TRAIL kill, FLuc act counter, FLuc inhib CS)
CC(=O)CSc1nnc(-c2ccc3c(c2)OCO3)o1	FLuc inhib CS 67 | PPC-1 tox inactive
CCN(CC)CCCNC(=O)C1c2ccccc2C(=O)N(CCOC)C1c1ccc(F)cc1 (configuration not stated)	none
CC(c1ccccc1)c1nnc(NC(=O)c2ccc3c(c2)OCO3)s1 (configuration not stated)	none (no result: FLuc act counter, FLuc inhib CS)
N/C(=N\OC(=O)c1cccc2ccccc12)c1cccnc1	none
O=C(CCl)N=c1sccn1Cc1ccc(Cl)cc1Cl	TRAIL sens C8 97, PPC-1+TRAIL kill 98 | PPC-1 tox 96
N/C(CCS(=O)(=O)c1ccc(Cl)cc1)=N\OC(=O)c1ccccc1Cl	none (no result: FLuc act counter, FLuc inhib CS)
CC(C)(C)c1ccc(OCC(=O)Nc2cccc(S(=O)(=O)NC3=NCCCCC3)c2)cc1	none (no result: PPC-1+TRAIL kill, FLuc act counter, FLuc inhib CS)
COc1ccc(CNc2nc3nc(C)cc(C)n3n2)cc1	none
